Source: ChEMBL document CHEMBL1130053, “Synthesis and biological evaluation of the enantiomers of the potent and selective A1-adenosine antagonist 1,3-dipropyl-8-[2-(5,6-epoxynorbonyl)]-xanthine” (J Med Chem, 1997)

What was measured:
Rattus norvegicus [1] = experiment: Urine output (collected per 4 h) in Saline -Loaded Rats at 1.0 mg /kg intravenous dose; format: functional
In short: (§1)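 Sprague-Dawley rats (250-350 g), 2 h equilibration, then tail-vein dosing (vehicle 50% saline/40% PEG/10% ethanol, 1.0 mL/kg). This was followed at once by 40 mL/kg saline po. Urine collected 4 h in metabolic cages, volume by weight, Na⁺/K⁺ by flame photometry. n = 6-7 per dose, mean ± SEM, 1-way ANOVA with Bonferroni test versus vehicle.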

Rattus norvegicus [2] = experiment: Sodium ion output (collected per 4 h) in Saline -Loaded Rats at 1.0 mg /kg intravenous dose; format: functional; in short: as §1
Rattus norvegicus [3] = experiment: Sodium ion output (collected per 4 h) in Saline -Loaded Rats at 0.01 mg /kg intravenous dose; format: functional; in short: as §1
Rattus norvegicus [4] = experiment: Potassium ion output (collected per 4 h) in Saline -Loaded Rats at 0.1 mg /kg intravenous dose; format: functional; in short: as §1
Adenosine receptor A1 [5] = molecular target: T1, Adenosine receptor A1 (Cavia porcellus, UniProt P47745); experiment: Binding affinity for Adenosine A1 receptor from Guinea pig membranes
T1 sequence (P47745 whole entry): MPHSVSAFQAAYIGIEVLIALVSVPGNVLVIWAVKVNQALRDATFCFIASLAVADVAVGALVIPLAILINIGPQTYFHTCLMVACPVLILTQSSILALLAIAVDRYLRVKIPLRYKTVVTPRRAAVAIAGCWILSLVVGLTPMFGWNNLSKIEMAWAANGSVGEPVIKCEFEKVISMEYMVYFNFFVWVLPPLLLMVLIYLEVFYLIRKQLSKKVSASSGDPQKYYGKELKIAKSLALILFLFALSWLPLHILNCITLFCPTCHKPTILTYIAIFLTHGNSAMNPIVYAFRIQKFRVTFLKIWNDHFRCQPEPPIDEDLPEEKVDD

Adenosine receptor A1 [6] = molecular target: T2, Adenosine receptor A1 (Rattus norvegicus, UniProt P25099); experiment: Binding affinity for Adenosine A1 receptor of rat forebrain
T2 sequence (P25099 whole entry): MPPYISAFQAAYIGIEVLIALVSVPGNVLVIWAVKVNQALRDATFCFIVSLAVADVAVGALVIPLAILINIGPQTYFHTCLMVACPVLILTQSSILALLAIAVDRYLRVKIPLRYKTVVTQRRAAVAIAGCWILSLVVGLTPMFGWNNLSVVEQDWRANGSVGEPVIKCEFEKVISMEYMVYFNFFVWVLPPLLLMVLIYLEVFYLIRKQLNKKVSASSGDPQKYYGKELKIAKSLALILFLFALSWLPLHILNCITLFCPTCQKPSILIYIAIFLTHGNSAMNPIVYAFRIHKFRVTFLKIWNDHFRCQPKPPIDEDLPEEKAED

Adenosine A2 receptor = Adenosine A2 receptor (Rattus norvegicus, UniProt P29276+P30543); experiment: Binding affinity for Adenosine A2 receptor from rat striatal membranes
Rattus norvegicus [7] = experiment: Potassium ion output (collected per 4 h) in Saline -Loaded Rats at 0.01 mg /kg intravenous dose; format: functional; in short: as §1
Rattus norvegicus [8] = experiment: Potassium ion output (collected per 4 h) in Saline -Loaded Rats at 1.0 mg /kg intravenous dose; format: functional; in short: as §1
Rattus norvegicus [9] = experiment: Urine output (collected per 4 h) in Saline -Loaded Rats at 0.1 mg /kg intravenous dose; format: functional; in short: as §1
Rattus norvegicus [10] = experiment: Sodium ion output (collected per 4 h) in Saline -Loaded Rats at 0.1 mg /kg intravenous dose; format: functional; in short: as §1
Rattus norvegicus [11] = experiment: Urine output (collected per 4 h) in Saline -Loaded Rats at 0.01 mg /kg intravenous dose; format: functional; in short: as §1
Adenosine receptor A1 [12] = molecular target: T3, Adenosine receptor A1 (Homo sapiens, UniProt P30542); experiment: Inhibition of binding to membranes from HEK293 cells expressing human Adenosine A1 receptor; format: cell membranes
T3 sequence (P30542 whole entry): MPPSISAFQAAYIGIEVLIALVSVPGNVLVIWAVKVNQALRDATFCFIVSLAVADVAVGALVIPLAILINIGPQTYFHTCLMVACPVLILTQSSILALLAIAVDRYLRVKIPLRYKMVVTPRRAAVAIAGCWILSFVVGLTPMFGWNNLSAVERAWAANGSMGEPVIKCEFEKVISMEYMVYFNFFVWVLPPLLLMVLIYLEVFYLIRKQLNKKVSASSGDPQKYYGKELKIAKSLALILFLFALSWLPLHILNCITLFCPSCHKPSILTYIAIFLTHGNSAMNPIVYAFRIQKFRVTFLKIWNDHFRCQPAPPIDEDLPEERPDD

Row | SMILES | Urine output (Rattus norvegicus [1]) [mL/kg] | Na+ output (Rattus norvegicus [2]) [mmol/kg] | Na+ output (Rattus norvegicus [3]) [mmol/kg] | K+ output (Rattus norvegicus [4]) [mmol/kg] | Ki (Adenosine receptor A1 [5]) [nM] | Ki (Adenosine receptor A1 [6]) [nM] | Ki (Adenosine A2 receptor) [nM] | K+ output (Rattus norvegicus [7]) [mmol/kg] | K+ output (Rattus norvegicus [8]) [mmol/kg] | Urine output (Rattus norvegicus [9]) [mL/kg] | Na+ output (Rattus norvegicus [10]) [mmol/kg] | Urine output (Rattus norvegicus [11]) [mL/kg] | Ki (Adenosine receptor A1 [12]) [nM]
1 | CCCn1c(=O)c2nc(C3CC4CC3C3OC43)[nH]c2n(CCC)c1=O (stereo in doubt; 12) | 37.1 | 5.86 | 3.02 | 1.34 | 1.43 | 0.67 | 1250 | 0.75 | 1.09 | 35.1 | 5.29 | 21.7 | 0.45
2 | CCCn1c(=O)c2nc(C3CC4CC3C3OC43)[nH]c2n(CCC)c1=O (stereo in doubt; 8) | 44.1 | 5.99 | 3.8 | 0.89 | 3.17 | 5.12 | 551 | 0.97 | 1.84 | 31.3 | 4.56 | 26.8 | 0.8
3 | CCCn1c(=O)c2nc(C3CC4CC3C3OC43)[nH]c2n(CCC)c1=O (stereo in doubt) | 43.2 | 6.54 | 3.54 | 1.22 | 3.15 | 1.43 | 309 | 1.1 | 1.42 | 33 | 5.14 | 23.2 | 0.82
4 | CCCn1c(=O)c2nc(C34CC5CC(CC3C5)C4)[nH]c2n(CCC)c1=O [ROLOFYLLINE] |  |  |  |  |  |  | 510 |  |  |  |  |  | 
